These results are taken from article PMC11969444 (RSC Advances, 2025).

In one assay the target is β-glucosidase. As to the kind of experiment: In vitro β-glucosidase inhibitory assay. The format is biochemical. The note with it: read-out: β-Glucosidase IC50 ± SEM; mean ± standard error of the mean. In short, it runs like this: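 β-Glucosidase solution (0.5 U mL−1) was preincubated with test compound at varying concentrations in 0.1 M phosphate buffer, pH 6.9, at 37 °C for 15 min. The reaction was started with 5 mM p-nitrophenyl-β-D-glucopyranoside solution in the same buffer and run at 37 °C for 15 min. It was stopped with 0.2 M sodium carbonate and read at 405 nm. Controls were a sample-free reaction and an enzyme-free blank.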

Assay [1] has as its system PGLT-induced diabetic rats. As to the kind of experiment: Serum hepatic marker enzymes. The format is in vivo. Particulars: 10 mg kg^−1, serum. The essentials:
(§1)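 Rats were given PGLT to induce diabetes and treated with test compounds for 28 days. Blood glucose and body weight were recorded on days 1, 7, 14, 21 and 28. Serum was assayed for TG, total CH, LDL, HDL, SGOT, SGPT and ALP. Groups were normal control, diabetic control and treated, n = 8 per group, shown as mean ± SEM. Treated groups were compared with diabetic control by one-way ANOVA with Dunnett's post hoc test.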

Assay [2] has as its system PGLT-induced diabetic rats. As to the kind of experiment: Blood glucose level in PGLT-induced diabetes. The assay is classed as in vivo. The essentials:
as §1

Assay [3] relates to PGLT-induced diabetic rats. As to the kind of experiment: Antihyperlipidemic effects. The format is in vivo. The note with it: 10 mg kg^−1, 28 days. The essentials:
as §1

A further assay can be described thus: Effect on body weights. The assay is classed as in vivo, rats. The essentials:
as §1

Broadly, the IC50 is the point on the concentration scale where inhibition reaches its midpoint.

Take `C[C@H]1O[C@H](O[C@H]2[C@H](O)[C@@H](O)[C@@H](O[C@H]3[C@H](O)[C@@H](O)C(O)O[C@@H]3CO)O[C@@H]2CO)[C@H](O)[C@@H](O)[C@@H]1N[C@H]1C=C(CO)[C@@H](O)[C@H](O)[C@H]1O` (some centres unmarked) [Acarbose, acarbose]: on β-glucosidase, the IC50 was […].

In assay [1], `O=[N+]([O-])c1ccc(O[C@@H]2O[C@H](CO)[C@@H](O)[C@H](O)[C@H]2O)cc1` [PGLT, p-nitrophenyl-β-D-glucopyranoside] showed an ALP of 171.04 ± 3.91 IU. In assay [1], this molecule came in with an SGOT of 21.39 ± 1.79 IU. In assay [1], the SGPT came out at 21.17 ± 1.88 IU. The Blood glucose level in assay [2] (10 mg kg^−1, 1st day) is recorded as 402.22 ± 4.97 mg per dL; in assay [2] (10 mg kg^−1, 7th day), 229.56 ± 4.80 mg per dL; in assay [2] (10 mg kg^−1, 14th day), 154.06 ± 4.59 mg per dL; in assay [2] (10 mg kg^−1, 21st day), 119.70 ± 4.87 mg per dL; in assay [2] (10 mg kg^−1, 28th day, listed as p-Nitrophenyl-β-D-glucopyranoside (PGLT)), 102.27 ± 4.31 mg per dL; in assay [2] (10 mg kg^−1, 28th day, listed as p-nitrophenyl-β-D-glucopyranoside (PGLT)), 102.27 ± 4.31 mg per dL. The molecule also gave an HDL in assay [3] of 55.72 ± 2.01 mg/dL. The same molecule registered an LDL in assay [3] of 87.58 ± 2.96 mg/dL. The molecule further returned a TG in assay [3] of 96.36 ± 4.51 mg/dL. Besides, the “Total CH” value in assay [3] was determined as 104.73 ± 4.83 mg/dL. For the same molecule, the Body weight amounted to 20.16 ± 1.71 in the assay “Effect on body weights” (10 mg kg^−1, 1st day); 19.88 ± 1.81 in the assay “Effect on body weights” (10 mg kg^−1, 7th day); 20.01 ± 1.61 in “Effect on body weights” (10 mg kg^−1, 14th day); 19.70 ± 1.69 in the assay “Effect on body weights” (10 mg kg^−1, 21st day); 19.66 ± 1.51 in the assay “Effect on body weights” (10 mg kg^−1, 28th day). The molecule also gave a weight loss in the assay “Effect on body weights” (day 1 to day 28, PGLT-treated group) of 2.48%.
